{"data": "Results from different studies", "target": "Mitogen-activated protein kinase kinase kinase kinase 3 (MAP4K3, Homo sapiens, UniProt Q8IVH8)", "Sequence (Q8IVH8 1-894, as in one of the studies)": "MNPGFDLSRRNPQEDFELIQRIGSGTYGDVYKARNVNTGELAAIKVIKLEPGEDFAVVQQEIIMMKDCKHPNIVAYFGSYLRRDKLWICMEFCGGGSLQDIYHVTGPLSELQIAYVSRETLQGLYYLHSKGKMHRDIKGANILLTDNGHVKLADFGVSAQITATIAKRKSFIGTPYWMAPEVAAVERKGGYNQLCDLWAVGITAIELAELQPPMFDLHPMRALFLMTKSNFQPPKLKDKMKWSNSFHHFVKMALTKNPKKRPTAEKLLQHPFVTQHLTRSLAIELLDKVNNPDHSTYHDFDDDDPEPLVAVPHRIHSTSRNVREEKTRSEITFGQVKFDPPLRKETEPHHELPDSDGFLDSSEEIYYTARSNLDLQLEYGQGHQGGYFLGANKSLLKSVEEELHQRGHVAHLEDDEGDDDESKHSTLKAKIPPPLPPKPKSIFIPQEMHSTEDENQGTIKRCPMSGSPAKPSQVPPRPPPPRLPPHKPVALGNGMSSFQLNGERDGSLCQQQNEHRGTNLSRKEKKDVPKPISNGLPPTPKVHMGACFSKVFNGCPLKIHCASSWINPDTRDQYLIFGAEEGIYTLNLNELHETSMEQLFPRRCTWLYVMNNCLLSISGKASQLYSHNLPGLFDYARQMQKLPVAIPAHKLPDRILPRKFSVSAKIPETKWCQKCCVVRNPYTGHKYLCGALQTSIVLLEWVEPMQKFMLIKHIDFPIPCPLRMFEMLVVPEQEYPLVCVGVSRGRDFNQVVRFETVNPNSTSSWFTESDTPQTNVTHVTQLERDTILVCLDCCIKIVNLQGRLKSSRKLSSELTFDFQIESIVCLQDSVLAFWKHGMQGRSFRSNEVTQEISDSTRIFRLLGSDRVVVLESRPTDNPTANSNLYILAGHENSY"}
{"SMILES": "CCCCC(=O)Nc1ccc(-c2ccc3ncn(CCC)c(=O)c3c2)cn1", "test": "binding, competition with immobilised ligand", "conditions": "0.5 µM", "quantity": "remaining binding", "value": "81%"}
{"SMILES": "C[C@H]1CC[C@H](n2c3cnccc3c3cnc(Nc4ccc5c(n4)CCN(C(=O)CO)C5)nc32)CC1", "test": "binding, competition with immobilised ligand", "conditions": "1 µM", "quantity": "remaining binding", "value": "100%"}
{"SMILES": "C#Cc1cc(-c2cc(Nc3nc(N[C@@H](C)c4ccc(F)cn4)ncc3Cl)n[nH]2)ccc1C=O", "test": "enzyme activity, inhibitor", "conditions": "0.2 µM", "quantity": "inhibition", "value": "45.4%"}
{"SMILES": "COc1ccc2oc(-c3ccc4nc(N)oc4c3)c/c(=N\\c3ccccc3NC(=O)CCN)c2c1", "test": "binding", "conditions": "1 µM", "quantity": "remaining binding", "value": "113%"}
{"SMILES": "C=CC(=O)N1CCC([C@@H]2CCNc3c(C(N)=O)c(-c4ccc(Oc5ccccc5)cc4)nn32)CC1", "test": "enzyme activity, inhibitor", "conditions": "1 µM", "quantity": "inhibition", "value": "14%"}
{"SMILES": "C1=C/COCc2cc(ccc2OCCN2CCCC2)Nc2nccc(n2)-c2cccc(c2)COC/1", "test": "cell-free assay", "conditions": "0.1 µM", "quantity": "remaining signal", "value": "80%"}
{"SMILES": "CO[C@@H]1[C@H](N(C)C(=O)c2ccccc2)C[C@H]2O[C@]1(C)n1c3ccccc3c3c4c(c5c6ccccc6n2c5c31)C(=O)NC4", "test": "enzyme activity, inhibitor", "conditions": "1 µM", "quantity": "inhibition", "value": "77%"}
{"SMILES": "Cc1ccc(NC(=O)c2ccnc(C(F)(F)F)c2)cc1-c1cc(OCCO)nc(N2CCOCC2)c1", "test": "binding, competition with immobilised ligand", "conditions": "1 µM", "quantity": "remaining binding", "value": "100%"}
